pEC50, pKi: −log10 of the molar value. The source made the active and inactive calls. No cut-off for these calls is given here.
Assays:
Rhodesain = Rhodesain (Trypanosoma brucei rhodesiense, UniProt Q95PM0); test: Inhibition of Trypanosoma brucei rhodesiense rhodesain expressed in Pichia pastoris using Cbz-Phe-Arg-AMC as substrate after 15 to 30 mins by fluorescence spectrophotometric analysis
Cruzipain = Cruzipain (Trypanosoma cruzi, UniProt P25779); test: Inhibition of Trypanosoma cruzi cruzain
Cathepsin B [1] = target: T1, Cathepsin B (Homo sapiens, UniProt P07858); test: Inhibition of human cathepsin B
Procathepsin L [2] = target: T2, Procathepsin L (Homo sapiens, UniProt P07711); test: Inhibition of human cathepsin L
Target sequence in this assay (P07711 whole entry): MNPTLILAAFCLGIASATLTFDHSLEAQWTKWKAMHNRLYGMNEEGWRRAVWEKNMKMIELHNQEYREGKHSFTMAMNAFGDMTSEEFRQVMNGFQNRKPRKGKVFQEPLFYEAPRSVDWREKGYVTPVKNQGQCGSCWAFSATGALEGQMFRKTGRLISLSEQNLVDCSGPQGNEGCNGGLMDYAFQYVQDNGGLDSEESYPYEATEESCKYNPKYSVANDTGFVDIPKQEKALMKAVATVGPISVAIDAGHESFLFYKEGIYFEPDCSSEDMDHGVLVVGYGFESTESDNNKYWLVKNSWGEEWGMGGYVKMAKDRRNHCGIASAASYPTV

Cathepsin B [3] = target: T1, Cathepsin B; test: Reversible inhibition of human cathepsin B assessed as enzyme activity recovery at 0.1 to 5 times IC50 preincubated for 5 mins followed by substrate addition measured up to 1500 sec by dilution assay
Procathepsin L [4] = target: T2, Procathepsin L; test: Reversible inhibition of human cathepsin L assessed as enzyme activity recovery at 0.1 to 5 times IC50 preincubated for 5 mins followed by substrate addition measured up to 1500 sec by dilution assay
Target sequence in this assay (P07711 114-333 limits assumed): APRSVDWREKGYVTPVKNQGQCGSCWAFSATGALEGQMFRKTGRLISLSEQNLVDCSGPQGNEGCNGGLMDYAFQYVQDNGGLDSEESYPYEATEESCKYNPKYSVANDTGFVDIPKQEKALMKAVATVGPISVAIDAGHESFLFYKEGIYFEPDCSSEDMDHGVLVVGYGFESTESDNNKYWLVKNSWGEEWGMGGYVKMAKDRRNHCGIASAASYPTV

[5] = target: Rhodesain (Trypanosoma brucei rhodesiense) (UniProt Q95PM0); test: Reversible inhibition of Trypanosoma brucei rhodesiense rhodesain assessed as enzyme activity recovery preincubated for 5 mins followed by substrate addition measured after 30 mins by dialysis assay relative to control; set-up: scale not given: the % may be the effect or the level left
[6] = target: Rhodesain (Trypanosoma brucei rhodesiense) (UniProt Q95PM0); test: Reversible inhibition of Trypanosoma brucei rhodesiense rhodesain assessed as enzyme activity recovery preincubated for 5 mins followed by substrate addition measured after 60 mins by dialysis assay relative to control; set-up: scale not given: the % may be the effect or the level left
[7] = target: Rhodesain (Trypanosoma brucei rhodesiense) (UniProt Q95PM0); test: Reversible inhibition of Trypanosoma brucei rhodesiense rhodesain assessed as enzyme activity recovery preincubated for 5 mins followed by substrate addition measured after 90 mins by dialysis assay relative to control; set-up: scale not given: the % may be the effect or the level left
[8] = target: Rhodesain (Trypanosoma brucei rhodesiense) (UniProt Q95PM0); test: Reversible inhibition of Trypanosoma brucei rhodesiense rhodesain assessed as enzyme activity recovery preincubated for 5 mins followed by substrate addition measured after 120 mins by dialysis assay relative to control; set-up: scale not given: the % may be the effect or the level left
[9] = tested on: Trypanosoma brucei brucei; test: Antitrypanosomal activity against Trypanosoma brucei brucei expressing BS449 after 24 hrs by ATPlite-luciferase reporter gene assay; assay type: functional
[10] = tested on: Trypanosoma brucei brucei; test: Antitrypanosomal activity against Trypanosoma brucei brucei expressing BS449 after 48 hrs by ATPlite-luciferase reporter gene assay; assay type: functional
[11] = tested on: Trypanosoma brucei brucei; test: Antitrypanosomal activity against Trypanosoma brucei brucei expressing BS449 after 72 hrs by ATPlite-luciferase reporter gene assay; assay type: functional
[12] = Stability of the compound in HMI-9 medium after 24 hrs; assay type: physicochemical
[13] = target: Rhodesain (Trypanosoma brucei rhodesiense) (UniProt Q95PM0); test: Binding affinity to Trypanosoma brucei rhodesiense 15N-labeled rhodesain expressed in Pichia pastoris at 1:1 molar ratio of protein:inhibitor incubated for 15 mins by 1H[…]TROSY-HSQC spectra analysis
Outline: (§1)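 15N-labelled rhodesain was mixed with inhibitor at 1:1 mol/mol, incubated 15 min, and a 1H–15N TROSY-HSQC spectrum was recorded. Inhibitor in DMSO-d6 was then added to reach a 1:3 protein/inhibitor ratio, incubated a further 7 min, and the spectrum was re-recorded.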

[14] = target: Rhodesain (Trypanosoma brucei rhodesiense) (UniProt Q95PM0); test: Binding affinity to Trypanosoma brucei rhodesiense 15N-labeled rhodesain expressed in Pichia pastoris at 1:3 molar ratio of protein:inhibitor incubated for 22 mins by 1H[…]TROSY-HSQC spectra analysis; outline: as §1

Chain of Rhodesain (Q95PM0 whole entry): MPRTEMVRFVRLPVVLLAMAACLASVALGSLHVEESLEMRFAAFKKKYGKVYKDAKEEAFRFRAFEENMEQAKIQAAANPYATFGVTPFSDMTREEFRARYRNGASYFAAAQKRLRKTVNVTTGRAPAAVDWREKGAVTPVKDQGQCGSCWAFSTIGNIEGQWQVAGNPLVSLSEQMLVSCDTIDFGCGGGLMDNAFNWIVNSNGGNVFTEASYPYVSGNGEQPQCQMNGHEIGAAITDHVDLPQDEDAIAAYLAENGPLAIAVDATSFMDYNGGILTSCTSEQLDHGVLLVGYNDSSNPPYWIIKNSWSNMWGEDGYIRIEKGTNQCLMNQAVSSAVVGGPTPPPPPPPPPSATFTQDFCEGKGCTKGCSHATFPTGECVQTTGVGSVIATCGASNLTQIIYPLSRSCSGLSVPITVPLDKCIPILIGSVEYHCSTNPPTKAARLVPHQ
Chain of Rhodesain (Trypanosoma brucei rhodesiense) (Q95PM0 1-450): as the sequence (Q95PM0 whole entry) above
Chain of Cruzipain (P25779 whole entry): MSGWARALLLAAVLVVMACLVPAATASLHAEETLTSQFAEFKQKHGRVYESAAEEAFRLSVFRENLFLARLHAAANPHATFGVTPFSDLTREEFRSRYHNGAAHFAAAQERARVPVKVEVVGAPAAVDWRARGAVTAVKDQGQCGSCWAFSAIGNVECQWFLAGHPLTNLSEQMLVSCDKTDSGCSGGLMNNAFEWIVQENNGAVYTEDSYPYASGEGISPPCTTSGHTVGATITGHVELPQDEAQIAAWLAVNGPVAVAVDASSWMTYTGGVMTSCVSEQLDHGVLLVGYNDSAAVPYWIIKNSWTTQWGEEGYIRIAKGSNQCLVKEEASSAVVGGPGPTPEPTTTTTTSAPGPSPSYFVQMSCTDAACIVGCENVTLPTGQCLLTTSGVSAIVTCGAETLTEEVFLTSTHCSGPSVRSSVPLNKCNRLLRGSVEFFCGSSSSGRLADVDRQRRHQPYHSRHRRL

Compound	pKi (Rhodesain)	pKi (Cruzipain)	pKi (Cathepsin B [1])	pKi (Procathepsin L [2])	inhibition (Cathepsin B [3])	reversible inhibition (enzyme activity recovery) (Procathepsin L [4])	Activity [5] [%]	Activity [6] [%]	Activity [7] [%]	Activity [8] [%]	pEC50 [9]	pEC50 [10]	pEC50 [11]	Stability [12]	Activity [13]	Activity [14]
O=C(N[C@@H](Cc1ccccc1)C(=O)N[C@H](/C=C/[N+](=O)[O-])Cc1ccccc1)OCc1ccccc1	7.54	6.89	6.51	6.96	–	–	–	–	–	–	–	–	–	–	–	–
C/C(=C\[C@H](C)NC(=O)[C@H](CC(C)C)NC(=O)OCc1ccccc1)[N+](=O)[O-]	6.26	–	5.49	5.69	–	–	–	–	–	–	–	–	–	–	–	–
CC(C)C[C@@H](/C=C/[N+](=O)[O-])NC(=O)[C@H](CC(C)C)NC(=O)OCc1ccccc1	7.74	7.60	6.68	7.34	Active	Active	17	26	35	49	–	–	–	–	–	–
O=C(N[C@@H](Cc1ccccc1)C(=O)N[C@H](/C=C/[N+](=O)[O-])CCc1ccccc1)OCc1ccccc1	8.38	7.96	7.47	7.71	–	–	–	–	–	–	5.79	5.68	5.46	Unstable	–	–
CC(C)C[C@@H](/C=C/[N+](=O)[O-])NC(=O)[C@H](Cc1ccccc1)NC(=O)OCc1ccccc1	8.19	7.80	7.17	7.52	–	Active	16	24	29	47	6.00	5.88	5.69	Unstable	Active	Active
CC(C)C[C@H](NC(=O)OCc1ccccc1)C(=O)N[C@H](/C=C/[N+](=O)[O-])Cc1ccccc1	7.74	7.55	6.15	7.31	–	Active	–	–	–	–	–	–	–	–	–	–
C/C(=C\[C@H](C)NC(=O)[C@H](Cc1ccccc1)NC(=O)OCc1ccccc1)[N+](=O)[O-]	7.30	–	5.20	6.55	–	–	–	–	–	–	–	–	–	–	–	–
CC(C)C[C@H](NC(=O)OCc1ccccc1)C(=O)N[C@H](/C=C/[N+](=O)[O-])CCc1ccccc1	7.85	7.77	7.14	7.57	–	–	22	46	76	110	–	–	–	–	–	–
CN1CCN(C(=O)N[C@@H](Cc2ccccc2)C(=O)N[C@H](/C=C/S(=O)(=O)c2ccccc2)CCc2ccccc2)CC1	–	–	–	–	–	–	0	2	0	3	–	–	–	–	–	–
N=C(NCCCCCCNC(=N)NC(=N)Nc1ccc(Cl)cc1)NC(=N)Nc1ccc(Cl)cc1 [CHLORHEXIDINE]	–	–	–	–	–	–	–	–	–	–	6.37	6.39	6.37	–	–	–
C[C@@H](/C=C/[N+](=O)[O-])NC(=O)[C@H](Cc1ccccc1)NC(=O)OCc1ccccc1	9.31	9.36	8.10	7.96	–	Active	–	–	–	–	5.25	5.14	4.97	Unstable	–	–
CC(C)C[C@H](NC(=O)OCc1ccccc1)C(=O)N[C@@H](C)/C=C/[N+](=O)[O-]	7.52	6.89	6.51	6.70	Active	–	–	–	–	–	–	–	–	–	–	–

— ChEMBL document CHEMBL3864177, “Dipeptidyl Nitroalkenes as Potent Reversible Inhibitors of Cysteine Proteases Rhodesain and Cruzain” (ACS Med Chem Lett, 2016)
